This note sets out measurements from ChEMBL document CHEMBL1153585, “Evaluation of in vivo wound-healing potential of 2-[4-(2,4-dimethoxy-benzoyl)-phenoxy]-1-[4-(3-piperidin-4-yl-propyl)-piperidin-1-yl]-ethanone derivatives” (2009).

Activity calls are given as the source filed them. No cut-off for these calls is given here.

Test [1] deals with Rattus norvegicus. The test is described as follows: Wound healing activity in po dosed Swiss albino rat dead space wound model assessed as dry weight of granulation tissue per 100 gm after 24 hrs. Type of test: functional. Summed up:
(§1)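 Oral dosing by feeding tube of a 4 mg/mL suspension in 1% (w/v) Tween-80, prepared fresh. Ten groups of four animals: untreated control, a 0.2% (w/w) nitrofurazone ointment reference, and eight test groups. Granulation tissue was weighed wet and dry, and its breaking strength was measured. Values are mean ± SE of 4 animals, analysed by one-way ANOVA with Tukey's test against control.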

The test system of test [2] is Rattus norvegicus. As to the kind of experiment: Wound healing activity in po dosed Swiss albino rat dead space wound model assessed as skin breaking strength after 10 days. The format is functional. In a few lines:
as §1

Test [3] concerns Rattus norvegicus. As to the kind of experiment: Wound healing activity in po dosed Swiss albino rat dead space wound model assessed as wet weight of granulation tissue per 100 gm after 24 hrs. Type of test: functional. In a few lines:
as §1

For test [4], the system named is Rattus norvegicus. The test is described as follows: Wound healing activity in po dosed Swiss albino rat incision wound model assessed as skin breaking strength after 10 days. Type of test: functional.
Test [5] concerns Rattus norvegicus. As to the kind of experiment: Wound healing activity in po dosed Swiss albino rat dead space wound model assessed as granuloma epithelialization and collagenation. Type of test: functional, organism-based.
Test [6] concerns Rattus norvegicus. As to the kind of experiment: Wound healing activity in po dosed Swiss albino rat incision wound model assessed as increase in dry weight of granulation tissue after 24 hrs. Type of test: functional, organism-based.
For test [7], the system named is Rattus norvegicus. The test is described as follows: Wound healing activity in po dosed Swiss albino rat incision wound model assessed as increase in wet weight of granulation tissue after 24 hrs. The format is functional, organism-based.

On to `COc1ccc(NC(=S)N2CCC(CCCC3CCN(C(=O)COc4ccc(C(=O)c5ccc(OC)cc5OC)cc4)CC3)CC2)cc1`, for which the Activity in test [1] is listed as 12.36 mg; in test [2], 355.42 g; in test [3], 80.54 mg; in test [4], 675 g.

For the compound `COc1ccc(NC(=O)N2CCC(CCCC3CCN(C(=O)COc4ccc(C(=O)c5ccc(OC)cc5OC)cc4)CC3)CC2)cc1`, the Activity was found to be 21.59 mg in test [1], 414.19 g in test [2], 112.48 mg in test [3] and 503.89 g in test [4].

Turning to `NC(=O)N/N=C/c1ccc([N+](=O)[O-])o1` [NITROFURAZONE], the Activity in test [4] is 875 g.

As to `COc1ccc(C(=O)c2ccc(OCC(=O)N3CCC(CCCC4CCN(C(=O)Nc5ccc(F)cc5)CC4)CC3)cc2)c(OC)c1`, the Activity in test [1] amounted to 17.8 mg; in test [2], 451.6 g; in test [3], 91.31 mg; in test [4], 552.06 g.

In the case of `COc1ccc(C(=O)c2ccc(OCC(=O)N3CCC(CCCC4CCN(C(=S)Nc5ccc(Cl)cc5Cl)CC4)CC3)cc2)c(OC)c1`, the Activity in test [1] is 21.02 mg; in test [2], 619.15 g; in test [3], 88.02 mg; in test [4] it was 612.5 g.

For `COc1ccc(C(=O)c2ccc(OCC(=O)N3CCC(CCCC4CCN(C(=S)Nc5ccccc5Cl)CC4)CC3)cc2)c(OC)c1`, the Activity amounted to 26.04 mg in test [1], 623.25 g in test [2], 134.79 mg in test [3] and 748.38 g in test [4]. For the same compound, the outcome in test [5], in test [6] and in test [7] was Active.

Consider `COc1ccc(C(=O)c2ccc(OCC(=O)N3CCC(CCCC4CCN(C(=O)Nc5ccc(Cl)cc5Cl)CC4)CC3)cc2)c(OC)c1`, for which the Activity in test [1] was 17.81 mg; in test [2], 361.6 g; in test [3], 79 mg; in test [4], 445.12 g.

For `COc1ccc(C(=O)c2ccc(OCC(=O)N3CCC(CCCC4CCN(C(=S)Nc5ccc(F)cc5)CC4)CC3)cc2)c(OC)c1`, the Activity in test [1] worked out at 26.27 mg; in test [2] it was 645.69 g; in test [3] it was 122.94 mg; in test [4], 760.88 g. The result in test [5], in test [6] and in test [7] was Active.

For the compound `COc1ccc(C(=O)c2ccc(OCC(=O)N3CCC(CCCC4CCN(C(=O)Nc5ccccc5Cl)CC4)CC3)cc2)c(OC)c1`, the Activity was determined as 21.01 mg in test [1], 541.82 g in test [2], 104.85 mg in test [3] and 605.49 g in test [4]. The outcome in test [5] was Active.
